Compound activity (PubChem)
An excerpt weighted towards active compounds, which were near 2.9% of everything screened.
TRPC6 inh: mouse TRPC6 channel inhibition. Q61143. HEK293-TRPC6, membrane potential dye, ACh-evoked depolarization; active compounds read low. B-score at 10 µM. 310,000 compounds, 1.1% hits. AID 2553;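 active = B-score under library mean minus 3 SD, initial fluorescence not abnormally high, positive integrated signal ratio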;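 also: B-score derived from integrated fluorescence ratio over the kinetic read; more negative B-score means stronger inhibition of depolarization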
TRPC4 inh: inhibitors of mouse TRPC4 channel; Q9QUQ5; HEK293 TRPC4beta/mu-opioid, DAMGO-evoked Fluo4 calcium flux; active compounds read low; B-score at 10 µM; AID 2247; 300,000 compounds, 0.39% hits;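 active = B-score over 3 SD under the library average, no early fluorescence shift, positive overall ratio signal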
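Assay system: Stable TRPC4beta/mu-opioid receptor HEK293 cells | Reagent: DAMGO in two steps, submaximal then maximal | Compound dosing: Single concentration per test compound | Signal: Fluo4 Ca2+ flux fluorescence | Evaluation: Per-well B score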
TRPC4 potent: TRPC4 (mouse) allosteric potentiation; Q9QUQ5; HEK293 TRPC4beta/mu-opioid, DAMGO EC20, Fluo-4 Ca2+ flux; active compounds read high; B-score at 10 µM; 310,000 compounds, 0.42% hits; AID 2227;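 active = B-score of calcium response area above 5 SD of library B-scores, with initial fluorescence ratio within 5 SD of library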
TRPC4 act: activators of mouse TRPC4 channel | HEK293 TRPC4beta/mu-opioid, Fluo4 calcium fluorescence; active compounds read high | B-score at 10 µM | 310,000 compounds, 0.49% hits;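 active = B-score above 5 SD of library B-scores, and initial fluorescence ratio not above library mean plus 5 SD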;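 also: positive B-score marks a calcium rise read as TRPC4 activation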
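Incubation: 45 min room-temperature Fluo4 loading, 110 s read / System: HEK293 cells stably co-expressing mouse TRPC4beta and mu-opioid receptor / Signal: Fluo4 fluorescence, kinetic / Control set: buffer (low) and maximal DAMGO (high) / Measure: integrated baseline-normalised fluorescence ratio, converted to per-well B score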
Kir21 inh: blocks the mouse Kir2.1 inward-rectifier potassium channel | B-score at 10 µM | 310,000 compounds, 0.85% hits | AID 1672 | HEK293-Kir2.1, FluxOR thallium flux fluorescence; active compounds read low | P35561;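 active = fluorescence ratio B-score at or below minus 3 SD of library scores, with starting-brightness B-score within 2 SD, cut at about -4.2 in these data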;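 also: channel flux triggered by added potassium and thallium sulfate stimulus; B-score of peak minus minimum fluorescence over baseline after thallium stimulus; more negative B-score means stronger Kir2.1 block with less thallium influx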
Target sequence (P35561 whole entry, looked up): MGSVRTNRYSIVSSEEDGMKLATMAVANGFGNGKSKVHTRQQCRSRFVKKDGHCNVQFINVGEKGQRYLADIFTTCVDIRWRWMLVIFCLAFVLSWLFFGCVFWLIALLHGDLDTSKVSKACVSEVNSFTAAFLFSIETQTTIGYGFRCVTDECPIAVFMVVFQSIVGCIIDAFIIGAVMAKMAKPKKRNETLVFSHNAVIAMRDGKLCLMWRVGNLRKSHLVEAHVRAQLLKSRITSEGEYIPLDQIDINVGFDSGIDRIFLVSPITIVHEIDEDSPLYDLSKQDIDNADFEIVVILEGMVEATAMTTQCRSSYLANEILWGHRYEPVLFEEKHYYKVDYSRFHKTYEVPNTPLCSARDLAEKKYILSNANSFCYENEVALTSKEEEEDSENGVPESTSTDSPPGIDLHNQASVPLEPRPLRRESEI
TRPC6 activator: activates the mouse TRPC6 cation channel; Q61143; HEK293-TRPC6 membrane potential dye fluorescence; active compounds read high; B-score at 10 µM; 310,000 compounds, 0.13% hits; AID 2550;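 active = B-score of the integrated fluorescence ratio above library mean plus 3 SD, and starting fluorescence ratio within library mean plus 5 SD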;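 also: higher score means more depolarization so channel activation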
TRPC4 spec 2: second selectivity test of TRPC6 inhibitors: effect on mouse TRPC4. shares compounds with TRPC6 inh. 920 compounds, 42% hits. HEK293 TRPC4/MOR, membrane potential dye fluorescence; channel activated by saturating DAMGO dose. inhibition, % at 10 µM;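 active = compounds whose fluorescence signal differed from control wells by over 3 SD, either direction, in both duplicate plates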
TRPC4 spec: tests whether TRPC6 inhibitors also affect mouse TRPC4 | HEK293 TRPC4/mu-opioid, membrane potential fluorescence | 920 compounds, 61% hits | activity change, negative = inhibition, % at 10 µM | AID 2777 | shares compounds with TRPC6 inh;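 active = rise or fall in signal beyond 3 SD of buffer-only wells in both replicate plates, either sign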;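 also: integrated kinetic ratio of fluorescence range over baseline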
HEK293 MPD ctr 2-1: second check of TRPC6 inhibitor effects in parental HEK293 cells | shares compounds with TRPC6 inh | parental HEK293 membrane potential dye fluorescence; maximal acetylcholine challenge after compound addition | signal change vs control, % at 10 µM | 920 compounds, 31% hits | AID 2779;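 active = membrane potential signal moving either way by over 3 SD of the maximum-effect control, in both duplicate plates, meaning non-specific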
HEK293 MPD ctr-1: checks TRPC6 inhibitor effects in parental HEK293 cells. shares compounds with TRPC6 inh. parental HEK293 membrane potential dye fluorescence. membrane potential signal change, % at 10 µM. 920 compounds, 60% hits. AID 2780;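 active = membrane potential signal shifting up or down by more than 3 SD of buffer-only wells, on both duplicate plates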
HEK293 MPD ctr-2: checks TRPC6 modulator effects in parental HEK293 cells. shares compounds with TRPC6 inh. membrane potential dye fluorescence. membrane potential signal change, % at 10 µM. 2,400 compounds, 51% hits. AID 488924;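 active = membrane potential signal moves up or down beyond 5 SD from buffer-only wells, on both duplicate plates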
HEK293 MPD ctr 2-2: second counter-screen for TRPC6 modulators: effect in parental HEK293 cells; shares compounds with TRPC6 inh; membrane potential dye fluorescence; after compound, maximal acetylcholine stimulation; inhibition, % at 10 µM; 2,400 compounds, 14% hits; AID 488926;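 active = membrane potential signal drops by more than 5 SD from the mean control signal, in both duplicate plates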
TRPC4/MOR mod: tests whether TRPC6 modulators also affect mouse TRPC4 | shares compounds with TRPC6 inh | HEK293 TRPC4/mu-opioid, membrane potential fluorescence | percent change from control (negative = decrease, positive = increase), % at 10 µM | 2,400 compounds, 69% hits | AID 488927;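 active = membrane potential signal moved up or down beyond 5 SD of buffer control wells, in both duplicate plates, actives on both sides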
TRPC4/MOR inh 2: second check of whether TRPC6 modulators also affect mouse TRPC4. shares compounds with TRPC6 inh. HEK293 TRPC4/mu-opioid, membrane potential dye fluorescence; stimulated with maximal-effect DAMGO. inhibition, % at 10 µM. 2,400 compounds, 55% hits. AID 488928;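 active = drop in membrane potential signal beyond 5 SD of the control wells in both duplicate plates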;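 also: TRPC4 counter screen for TRPC6 hits run under conditions tuned for TRPC6 not TRPC4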
TRPC6 block conf: mouse TRPC6 inhibitor confirmation. shares compounds with TRPC6 inh. HEK293-TRPC6, membrane potential dye, ACh-evoked depolarization. inhibition, % at 10 µM. 3,300 compounds, 43% hits;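 active = fluorescence ratio falls more than 5 SD below the full-stimulation control mean, in both duplicate runs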;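 also: integrated fluorescence ratio of peak minus minimum over baseline after agonist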
TRPC6 act conf: mouse TRPC6 activator confirmation; shares compounds with TRPC6 inh; activation, % at 10 µM; 2,800 compounds, 11% hits; HEK293-TRPC6 membrane potential dye fluorescence, FDSS; AID 488961;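 active = ratio signal rise beyond 5 SD above unstimulated control wells' mean, seen in both duplicate runs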
Each line names hits and unclear results; the compound was inactive in the other large screens (follow-up assays come after a bar, where shown).

Cc1cc(C)nc(/N=C(\N)Nc2ccc(SC(F)F)cc2)n1	TRPC6 inh -6.4, TRPC4 act 43 | HEK293 MPD ctr-2 -132.0% | HEK293 MPD ctr 2-2 inactive | TRPC4/MOR mod -23.0% | TRPC4/MOR inh 2 48.0% | TRPC6 block conf inactive | TRPC6 act conf inactive
O=C1c2ccccc2-c2onc3c(N4CCN(CCO)CC4)cc(N4CCN(C(=O)c5ccco5)CC4)c1c23	TRPC6 inh -7 | TRPC4 spec 2 inactive | TRPC4 spec -47% | HEK293 MPD ctr 2-1 inactive | HEK293 MPD ctr-1 -608% | TRPC6 block conf inactive | TRPC6 act conf inactive
CCCCCc1ccc(OCCC[n+]2ccccc2)c(CCCCC)c1	none
Cc1cc(CSC(=N)N)c(CSC(=N)N)cc1C	TRPC6 inh -6.8, TRPC4 act 130 | HEK293 MPD ctr-2 -264% | HEK293 MPD ctr 2-2 58% | TRPC4/MOR mod -36% | TRPC4/MOR inh 2 inactive | TRPC6 block conf 47% | TRPC6 act conf inactive
CCCCn1nnnc1SCC(=O)N1CCCC1	none
O=C(CSc1ncccn1)N1CCN(C(=O)CSc2ncccn2)CC1	none
CC1=CC2=NC(=O)/C(=C/c3coc4ccc(Cl)cc4c3=O)C(=N)N2O1	TRPC6 activator 52 | HEK293 MPD ctr-2 active | HEK293 MPD ctr 2-2 active | TRPC4/MOR mod 287.0% | TRPC4/MOR inh 2 101.0% | TRPC6 act conf 457.0%
Cn1c(SC/C=C/c2ccccc2)nnc1-c1cccs1	none
Cc1ccc2cc(CN(CCN3CCOCC3)C(=O)NCc3ccccc3)c(=O)[nH]c2c1C	none
CC(C)(C)c1ccc(CN2C(=O)CSC2=O)cc1	TRPC6 inh -5.2 | HEK293 MPD ctr-2 inactive | HEK293 MPD ctr 2-2 inactive | TRPC4/MOR mod inactive | TRPC4/MOR inh 2 inactive | TRPC6 block conf inactive | TRPC6 act conf inactive
S=c1[nH]nc(-c2ccco2)n1C1CCCCC1	none
O=C1N(CC(=O)N2CCc3ccccc32)CCN1Cc1ccc(Cl)cc1	none
O=C(c1ccc(Cn2cc(Cl)cn2)o1)N1CCN(Cc2ccc3c(c2)OCO3)CC1	TRPC6 inh -5.7 | HEK293 MPD ctr-2 98% | HEK293 MPD ctr 2-2 inactive | TRPC4/MOR mod 18% | TRPC4/MOR inh 2 inactive | TRPC6 block conf 40%
O=C(COC(=O)c1cc(Br)ccc1O)NCC1CCCO1 (centres undefined)	none
COc1ccccc1C(=O)NC(=O)COC(=O)Cc1n[nH]c(=O)c2ccccc12	none
N#Cc1c(NC(=O)c2cnn3cccnc23)sc2c1CCCC2	none
O=C(Cc1ccc([N+](=O)[O-])cc1)Nc1ccc2c(c1)CCC2	TRPC6 inh -5.21 | HEK293 MPD ctr-2 inactive | HEK293 MPD ctr 2-2 inactive | TRPC4/MOR mod inactive | TRPC4/MOR inh 2 inactive | TRPC6 block conf inactive | TRPC6 act conf inactive
CC1Cc2ccccc2N1C(=O)c1ccc(N2CCCCC2)c([N+](=O)[O-])c1 (centres undefined)	TRPC6 inh -5.8 | HEK293 MPD ctr-2 inactive | HEK293 MPD ctr 2-2 inactive | TRPC4/MOR mod inactive | TRPC4/MOR inh 2 inactive | TRPC6 block conf inactive | TRPC6 act conf inactive
Cc1ccc(S(=O)(=O)Nc2cc(C)on2)cc1	none
Cc1ccc(C(C)C)c(OCC(=O)Nc2ccc3c(c2)nc(CCN2CCCCC2)n3C)c1	TRPC6 inh -6 | HEK293 MPD ctr-2 inactive | HEK293 MPD ctr 2-2 inactive | TRPC4/MOR mod inactive | TRPC4/MOR inh 2 78% | TRPC6 block conf 57%
Cc1cc(-c2n[nH]c(=S)n2/N=C/c2ccc(Cl)c([N+](=O)[O-])c2)n[nH]1	none
Cn1cc(CN2CCN(c3ccccc3)CC2)c2ccccc21	TRPC6 inh -5.5 | HEK293 MPD ctr-2 inactive | HEK293 MPD ctr 2-2 inactive | TRPC4/MOR mod 12% | TRPC4/MOR inh 2 43% | TRPC6 block conf inactive | TRPC6 act conf inactive
O=C(O)CCC(=O)N1CCN(Cc2ccc3c(c2)OCO3)CC1	TRPC6 inh -6.8 | TRPC4 spec 2 inactive | TRPC4 spec inactive | HEK293 MPD ctr 2-1 inactive | HEK293 MPD ctr-1 inactive | TRPC6 block conf inactive | TRPC6 act conf inactive
O=C1NC2(CCCCCC2)C(=O)N1Cc1ccc(Cl)cc1Cl	none
OCC1(Cc2cccc(Cl)c2)CCCN(Cc2ccc(F)c(F)c2)C1 (centres undefined)	none
COc1ccc(-c2cc3nc(C)cc(N)n3n2)cc1	TRPC6 inh -5.03 | HEK293 MPD ctr-2 -143.0% | HEK293 MPD ctr 2-2 inactive | TRPC4/MOR mod -21.5% | TRPC4/MOR inh 2 inactive | TRPC6 block conf inactive | TRPC6 act conf inactive
